Results published in ChEMBL document CHEMBL2384906, “Biological activity, design, synthesis and structure activity relationship of some novel derivatives of curcumin containing sulfonamides” (Eur J Med Chem, 2013).
In brackets after ≈: the same amount, converted by molar mass. Activity calls are given as the source filed them. The calls are words filed in the database; no cut-off is given here.

What was measured:
Mus musculus = test: Antiinflammatory activity in mouse assessed as inhibition of carrageenan-induced increase in paw volume at 200 mg/kg administered 1 hr prior to carrageenan challenge measured after 3 hrs relative to control; type: functional
Procedure, shortened: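 Mice were fasted 2 h and placed in groups of five. Controls received saline i.p. Phenylbutazone was given at 100 mg/kg i.p., curcumin at 200 mg/kg i.p., and derivatives at 200 mg/kg. After 1 h, 0.1 mL of 1% carrageenan in saline was injected subplantar into the right hind paw. Paw volume was followed by plethysmometer for 3 h, and % inhibition was calculated as (Vc − Vt)/Vc × 100.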

HCT-116 = test: Cytotoxicity against human HCT116 cells after 24 hrs by MTT assay; type: functional, cell-based
Procedure, shortened: (§1)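 The MTT assay seeded 5 × 10⁴ cells per well and grew them 24 h in RPMI 1640 with compound at 2.5–200 µM. Medium without cells was the blank and adriamycin the positive control. MTT was added for 4 h at 37 °C, formazan was solubilised, and absorbance was read at 570 nm. IC50 is the concentration that cuts viability 50% against untreated cells.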

QG-56 = test: Cytotoxicity against human QG56 cells after 24 hrs by MTT assay; type: functional, cell-based; procedure, shortened: as §1
HeLa = test: Cytotoxicity against human HeLa cells after 24 hrs by MTT assay; type: functional, cell-based; procedure, shortened: as §1
HepG2 = test: Cytotoxicity against human HepG2 cells after 24 hrs by MTT assay; type: functional, cell-based; procedure, shortened: as §1
Trichoderma viride [1] = test: Antifungal activity against Trichoderma viride MTCC 1107 after 48 hrs; type: functional; details: MTCC 1107, 48 h
Trichoderma viride [2] = test: Antifungal activity against Trichoderma viride MTCC 1107 assessed as zone of inhibition at 20 uM after 48 hrs by disc diffusion method; type: functional
Procedure, shortened: (§2)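 Spores from 4-day potato dextrose agar cultures, suspended in sterile water at 1.5 × 10⁵ CFU/mL. 0.2 mL was spread on potato dextrose agar. 5 mm filter-paper discs soaked with test compound were laid on the lawn. Incubation was 48 h at 28 °C, then the inhibition zone was measured in mm. Fluconazole was the positive control and acetone the negative control.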

Trichoderma viride [3] = test: Antifungal activity against Trichoderma viride MTCC 1107 assessed as zone of inhibition at 40 uM after 48 hrs by disc diffusion method; type: functional; details: MTCC 1107, 48 h, read-out: IZ; procedure, shortened: as §2
Trichoderma viride [4] = test: Antifungal activity against Trichoderma viride MTCC 1107 assessed as zone of inhibition at 80 uM after 48 hrs by disc diffusion method; type: functional; details: MTCC 1107, 48 h, read-out: IZ; procedure, shortened: as §2
Curvularia lunata [5] = test: Antifungal activity against Curvularia lunata MTCC 581 after 48 hrs; type: functional; details: MTCC 581, 48 h
Curvularia lunata [6] = test: Antifungal activity against Curvularia lunata MTCC 581 assessed as zone of inhibition at 20 uM after 48 hrs by disc diffusion method; type: functional; procedure, shortened: as §2
Curvularia lunata [7] = test: Antifungal activity against Curvularia lunata MTCC 581 assessed as zone of inhibition at 40 uM after 48 hrs by disc diffusion method; type: functional; details: MTCC 581, 48 h, read-out: IZ; procedure, shortened: as §2
Aspergillus flavus [8] = test: Antifungal activity against Aspergillus flavus MTCC 1021 after 48 hrs; type: functional; details: MTCC 1021, 48 h
Curvularia lunata [9] = test: Antifungal activity against Curvularia lunata MTCC 581 assessed as zone of inhibition at 80 uM after 48 hrs by disc diffusion method; type: functional; details: MTCC 581, 48 h, read-out: IZ; procedure, shortened: as §2
Aspergillus flavus [10] = test: Antifungal activity against Aspergillus flavus MTCC 1021 assessed as zone of inhibition at 80 uM after 48 hrs by disc diffusion method; type: functional; procedure, shortened: as §2
Aspergillus niger [11] = test: Antifungal activity against Aspergillus niger MTCC 1108 after 48 hrs; type: functional
Aspergillus niger [12] = test: Antifungal activity against Aspergillus niger MTCC 1108 assessed as zone of inhibition at 80 uM after 48 hrs by disc diffusion method; type: functional; procedure, shortened: as §2
Escherichia coli [13] = test: Antimicrobial activity against Escherichia coli ATCC 35218 after 24 hrs by broth micro serial dilution method; type: functional; details: ATCC 35218, 24 h
Procedure, shortened: (§3)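 This was broth microdilution in autoclaved Mueller-Hinton broth. 150 µL of compound per well was serially diluted […], and 50 µL of test organism was added. Plates were incubated 24 h at 37 °C and optical density was read.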

Escherichia coli [14] = test: Antimicrobial activity against Escherichia coli ATCC 35218 assessed as diameter of inhibition zone at 20 uM after 24 hrs by Kirby -Baur disc diffusion method; type: functional
Procedure, shortened: (§4)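 Kirby-Bauer disc diffusion was used. Acetone stocks (160 µM) were serially doubled down to 80, 40 and 20 µM. 4 µL of each went onto 5 mm sterile paper discs, which were dried 30 min at 50 °C. Inoculum was 1.5 × 10⁸ CFU/mL diluted to 3 × 10² CFU/mL, and 50 µL was spread on Mueller-Hinton agar. After 24 h at 37 °C the inhibition-zone diameter was measured. Ciprofloxacin served as positive control.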

Escherichia coli [15] = test: Antimicrobial activity against Escherichia coli ATCC 35218 assessed as diameter of inhibition zone at 40 uM after 24 hrs by Kirby -Baur disc diffusion method; type: functional; procedure, shortened: as §4
Escherichia coli [16] = test: Antimicrobial activity against Escherichia coli ATCC 35218 assessed as diameter of inhibition zone at 80 uM after 24 hrs by Kirby -Baur disc diffusion method; type: functional; details: ATCC 35218, 24 h, read-out: DIZ; procedure, shortened: as §4
Pseudomonas aeruginosa [17] = test: Antimicrobial activity against Pseudomonas aeruginosa ATCC 15499 after 24 hrs by broth micro serial dilution method; type: functional; details: ATCC 15499, 24 h; procedure, shortened: as §3
Pseudomonas aeruginosa [18] = test: Antimicrobial activity against Pseudomonas aeruginosa ATCC 15499 assessed as diameter of inhibition zone at 20 uM after 24 hrs by Kirby -Baur disc diffusion method; type: functional; procedure, shortened: as §4
Pseudomonas aeruginosa [19] = test: Antimicrobial activity against Pseudomonas aeruginosa ATCC 15499 assessed as diameter of inhibition zone at 40 uM after 24 hrs by Kirby -Baur disc diffusion method; type: functional; details: ATCC 15499, 24 h, read-out: DIZ; procedure, shortened: as §4
Pseudomonas aeruginosa [20] = test: Antimicrobial activity against Pseudomonas aeruginosa ATCC 15499 assessed as diameter of inhibition zone at 80 uM after 24 hrs by Kirby -Baur disc diffusion method; type: functional; procedure, shortened: as §4
Salmonella typhi [21] = test: Antimicrobial activity against Salmonella typhi ATCC 23564 after 24 hrs by broth micro serial dilution method; type: functional, Salmonella enterica subsp. enterica serovar Typhi; details: Salmonella enterica, ATCC 23564, 24 h
Salmonella typhi [22] = test: Antimicrobial activity against Salmonella typhi ATCC 23564 assessed as diameter of inhibition zone at 20 uM after 24 hrs by Kirby -Baur disc diffusion method; type: functional; details: Salmonella enterica subsp. enterica serovar Typhi
Salmonella typhi [23] = test: Antimicrobial activity against Salmonella typhi ATCC 23564 assessed as diameter of inhibition zone at 40 uM after 24 hrs by Kirby -Baur disc diffusion method; type: functional, Salmonella enterica subsp. enterica serovar Typhi; details: Salmonella enterica, ATCC 23564, 24 h; read-out: DIZ
Salmonella typhi [24] = test: Antimicrobial activity against Salmonella typhi ATCC 23564 assessed as diameter of inhibition zone at 80 uM after 24 hrs by Kirby -Baur disc diffusion method; type: functional, Salmonella enterica subsp. enterica serovar Typhi; details: Salmonella enterica, ATCC 23564, 24 h; read-out: DIZ
Bacillus cereus [25] = test: Antimicrobial activity against Bacillus cereus MTCC 7350 after 24 hrs by broth micro serial dilution method; type: functional; procedure, shortened: as §3
Bacillus cereus [26] = test: Antimicrobial activity against Bacillus cereus MTCC 7350 assessed as diameter of inhibition zone at 80 uM after 24 hrs by Kirby -Baur disc diffusion method; type: functional; procedure, shortened: as §4
Staphylococcus aureus [27] = test: Antimicrobial activity against Staphylococcus aureus ATCC 11632 after 24 hrs by broth micro serial dilution method; type: functional; procedure, shortened: as §3
Staphylococcus aureus [28] = test: Antimicrobial activity against Staphylococcus aureus ATCC 11632 assessed as diameter of inhibition zone at 20 uM after 24 hrs by Kirby -Baur disc diffusion method; type: functional; procedure, shortened: as §4
Staphylococcus aureus [29] = test: Antimicrobial activity against Staphylococcus aureus ATCC 11632 assessed as diameter of inhibition zone at 40 uM after 24 hrs by Kirby -Baur disc diffusion method; type: functional; procedure, shortened: as §4
Staphylococcus aureus [30] = test: Antimicrobial activity against Staphylococcus aureus ATCC 11632 assessed as diameter of inhibition zone at 80 uM after 24 hrs by Kirby -Baur disc diffusion method; type: functional; procedure, shortened: as §4

COc1ccc(NS(=O)(=O)c2ccc(/N=N/c3c(/C=C/c4ccc(O)c(OC)c4)noc3/C=C/c3ccc(O)c(OC)c3)cc2)nn1
inhibition in vivo at 200 mg/kg (Mus musculus): 48.3% | IC50 (HCT-116): Not Active | IC50 (QG-56): Not Active | IC50 (HeLa): Not Active | IC50 (HepG2): Not Active | MIC (Trichoderma viride [1]): > 80 µM | inhibition zone (IZ) (Trichoderma viride [2]): inactive | zone of inhibition at 40 µM (Trichoderma viride [3]): 9 mm | zone of inhibition at 80 µM (Trichoderma viride [4]): 11 mm | MIC (Curvularia lunata [5]): > 80 µM | inhibition zone (IZ) (Curvularia lunata [6]): inactive | zone of inhibition at 40 µM (Curvularia lunata [7]): 9 mm | MIC (Aspergillus flavus [8]): > 80 µM | zone of inhibition at 80 µM (Curvularia lunata [9]): 11 mm | inhibition zone (IZ) (Aspergillus flavus [10]): inactive | MIC (Aspergillus niger [11]; MTCC 1108, 48 h): > 80 µM | inhibition zone (IZ) (Aspergillus niger [12]): inactive | MIC (Escherichia coli [13]): > 80 µM | diameter of the inhibition zone (DIZ) (Escherichia coli [14]): inactive | diameter of the inhibition zone (DIZ) (Escherichia coli [15]): inactive | zone of inhibition at 80 µM (Escherichia coli [16]): 11 mm | MIC (Pseudomonas aeruginosa [17]): 80 µM (≈ 52.5 µg/mL) | diameter of the inhibition zone (DIZ) (Pseudomonas aeruginosa [18]): inactive | zone of inhibition at 40 µM (Pseudomonas aeruginosa [19]): 9 mm | zone of inhibition at 80 µM (Pseudomonas aeruginosa [20]; ATCC 15499, 24 h, read-out: DIZ): 13 mm | MIC (Salmonella typhi [21]): 80 µM (≈ 52.5 µg/mL) | diameter of the inhibition zone (DIZ) (Salmonella typhi [22]): inactive | zone of inhibition at 40 µM (Salmonella typhi [23]): 9 mm | zone of inhibition at 80 µM (Salmonella typhi [24]): 14 mm | MIC (Bacillus cereus [25]): inactive | diameter of the inhibition zone (DIZ) (Bacillus cereus [26]): inactive | MIC (Staphylococcus aureus [27]; ATCC 11632, 24 h): > 80 µM | diameter of the inhibition zone (DIZ) (Staphylococcus aureus [28]): inactive | diameter of the inhibition zone (DIZ) (Staphylococcus aureus [29]): inactive | zone of inhibition at 80 µM (Staphylococcus aureus [30]; ATCC 11632, 24 h, read-out: DIZ): 10 mm

COc1cc(/C=C/c2noc(/C=C/c3ccc(O)c(OC)c3)c2/N=N/c2ccc(S(=O)(=O)Nc3ccccn3)cc2)ccc1O
inhibition in vivo at 200 mg/kg (Mus musculus): 27.4% | IC50 (HCT-116): Not Active | IC50 (QG-56): Not Active | IC50 (HeLa): Not Active | IC50 (HepG2): Not Active | MIC (Trichoderma viride [1]): 80 µM (≈ 50.1 µg/mL) | inhibition zone (IZ) (Trichoderma viride [2]): inactive | zone of inhibition at 40 µM (Trichoderma viride [3]): 10 mm | zone of inhibition at 80 µM (Trichoderma viride [4]): 12 mm | MIC (Curvularia lunata [5]): > 80 µM | inhibition zone (IZ) (Curvularia lunata [6]): inactive | zone of inhibition at 40 µM (Curvularia lunata [7]): 10 mm | MIC (Aspergillus flavus [8]): > 80 µM | zone of inhibition at 80 µM (Curvularia lunata [9]): 12 mm | inhibition zone (IZ) (Aspergillus flavus [10]): inactive | MIC (Aspergillus niger [11]): inactive | inhibition zone (IZ) (Aspergillus niger [12]): inactive | MIC (Escherichia coli [13]): > 80 µM | diameter of the inhibition zone (DIZ) (Escherichia coli [14]): inactive | diameter of the inhibition zone (DIZ) (Escherichia coli [15]): inactive | zone of inhibition at 80 µM (Escherichia coli [16]): 10 mm | MIC (Pseudomonas aeruginosa [17]): > 80 µM | diameter of the inhibition zone (DIZ) (Pseudomonas aeruginosa [20]): inactive | MIC (Salmonella typhi [21]): 80 µM (≈ 50.1 µg/mL) | diameter of the inhibition zone (DIZ) (Salmonella typhi [22]): inactive | zone of inhibition at 40 µM (Salmonella typhi [23]): 9 mm | zone of inhibition at 80 µM (Salmonella typhi [24]): 15 mm | MIC (Bacillus cereus [25]): inactive | diameter of the inhibition zone (DIZ) (Bacillus cereus [26]): inactive | MIC (Staphylococcus aureus [27]): inactive | diameter of the inhibition zone (DIZ) (Staphylococcus aureus [30]): inactive
